Experiments:
[1] = Plasma concentration of LY-354740 in rats after oral administration of compound at a dose of 5 mg equiv 1/kg at 1 hr; assay type: ADME; settings: rat
Method in brief: (§1)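 Male Fischer 344 rats (190–250 g), fasted overnight, food returned ~4 h postdose; single oral dose of prodrug molar-equivalent to 5 mg/kg parent, in pH 2.5 20 mM KHPO₄. Blood drawn at 0.5, 1 and 3 h; plasma stored at –20 °C or below until analysis. Three plasma samples per time point; parent and prodrug measured.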

[2] = Plasma concentration of LY-354740 in rats after oral administration of compound at a dose of 5 mg equiv 1/kg at 3 hr; assay type: ADME; settings: rat; method in brief: as §1
[3] = Plasma concentration of LY-354740 in rats after oral administration of compound at a dose of 5 mg equiv 1/kg at 0.5 hr; assay type: ADME; settings: rat; method in brief: as §1
Caco-2 = assay: Inhibition of radiolabeled glycylsarcosine (Gly-Sar) uptake into Caco-2 cells done for 15 min at 37 degree C with compound; assay type: functional, cell-based; settings: Homo sapiens, Caco-2, 0.25 h
[4] = Inhibition of radiolabeled glycylsarcosine (Gly-Sar) uptake into chinese hamster ovary cells transfected with human PepT1 (CHO/hPepT1) done for 5-20 min at 37 degree C with compound; assay type: functional, cell-based; settings: Cricetulus griseus
[5] = Area under concentration of compound in rats at a dose of 5 mg equiv 1/kg; assay type: ADME; settings: rat, in vivo; method in brief: as §1
[6] = Plasma concentration of the prodrug and LY-354740 against the metabotropic glutamate receptor in rats after an oral dose of corresponding prodrug in 5 mg equiv 1/kg at 3 houre; assay type: ADME; settings: rat; method in brief: as §1
[7] = biological target: Metabotropic glutamate receptor 2 (Homo sapiens, UniProt Q14416); assay: Inhibition of [3H]LY-341,495 binding to recombinant human mGlu2 receptors
Metabotropic glutamate receptor 2 (Homo sapiens, UniProt Q14416), sequence (Q14416 whole entry): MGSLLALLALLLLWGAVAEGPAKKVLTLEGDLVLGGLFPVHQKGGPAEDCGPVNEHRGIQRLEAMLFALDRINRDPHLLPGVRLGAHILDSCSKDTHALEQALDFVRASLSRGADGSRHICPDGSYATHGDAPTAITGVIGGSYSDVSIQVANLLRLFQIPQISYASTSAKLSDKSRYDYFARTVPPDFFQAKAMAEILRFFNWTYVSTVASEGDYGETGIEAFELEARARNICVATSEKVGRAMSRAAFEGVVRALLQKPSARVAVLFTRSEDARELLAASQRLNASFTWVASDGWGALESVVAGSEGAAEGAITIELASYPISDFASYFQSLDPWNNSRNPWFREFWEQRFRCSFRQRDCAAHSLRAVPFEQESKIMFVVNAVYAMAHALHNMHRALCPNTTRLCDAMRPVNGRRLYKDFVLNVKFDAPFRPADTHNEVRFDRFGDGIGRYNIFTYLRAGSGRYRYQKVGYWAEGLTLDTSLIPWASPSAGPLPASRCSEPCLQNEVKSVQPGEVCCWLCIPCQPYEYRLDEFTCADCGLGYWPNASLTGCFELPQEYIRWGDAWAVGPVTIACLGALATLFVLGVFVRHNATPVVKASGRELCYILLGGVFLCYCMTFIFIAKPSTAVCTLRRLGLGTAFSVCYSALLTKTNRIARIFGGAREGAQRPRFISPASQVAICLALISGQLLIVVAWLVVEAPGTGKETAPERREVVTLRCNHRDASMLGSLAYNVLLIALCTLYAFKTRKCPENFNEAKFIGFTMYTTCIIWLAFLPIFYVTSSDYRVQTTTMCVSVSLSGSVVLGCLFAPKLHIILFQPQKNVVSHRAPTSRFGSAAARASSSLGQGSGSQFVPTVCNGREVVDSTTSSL

[8] = biological target: Metabotropic glutamate receptor 3 (Homo sapiens, UniProt Q14832); assay: Inhibition of [3H]LY-341,495 binding to recombinant human mGlu3 receptors
Metabotropic glutamate receptor 3, sequence (Q14832 whole entry): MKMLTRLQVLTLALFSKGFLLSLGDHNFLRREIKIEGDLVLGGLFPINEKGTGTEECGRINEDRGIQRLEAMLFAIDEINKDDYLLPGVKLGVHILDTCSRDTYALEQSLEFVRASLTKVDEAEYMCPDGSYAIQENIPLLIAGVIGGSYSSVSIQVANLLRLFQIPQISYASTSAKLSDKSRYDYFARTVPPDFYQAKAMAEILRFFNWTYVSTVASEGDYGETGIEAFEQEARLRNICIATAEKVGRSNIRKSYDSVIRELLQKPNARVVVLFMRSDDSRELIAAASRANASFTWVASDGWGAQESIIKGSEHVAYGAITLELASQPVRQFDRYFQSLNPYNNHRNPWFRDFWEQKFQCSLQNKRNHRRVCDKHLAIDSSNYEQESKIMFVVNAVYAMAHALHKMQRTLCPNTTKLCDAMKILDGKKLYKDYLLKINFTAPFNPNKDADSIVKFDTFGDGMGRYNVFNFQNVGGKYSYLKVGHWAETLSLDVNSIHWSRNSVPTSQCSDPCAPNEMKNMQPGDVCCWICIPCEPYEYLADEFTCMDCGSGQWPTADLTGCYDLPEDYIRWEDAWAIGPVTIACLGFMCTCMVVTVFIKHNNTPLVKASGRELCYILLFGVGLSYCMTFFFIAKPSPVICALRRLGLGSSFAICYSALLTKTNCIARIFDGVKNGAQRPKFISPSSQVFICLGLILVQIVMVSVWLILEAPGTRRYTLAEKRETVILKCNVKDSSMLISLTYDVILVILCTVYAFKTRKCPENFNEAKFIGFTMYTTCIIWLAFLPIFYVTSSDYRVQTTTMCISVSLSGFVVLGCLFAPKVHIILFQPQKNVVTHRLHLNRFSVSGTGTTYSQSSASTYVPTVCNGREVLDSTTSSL

Rattus norvegicus [9] = assay: Duration of suppression of compound in rat fear-potentiated startle assay at an oral dose of 3.0 mg/kg; Range = 8-24 h; assay type: functional
Rattus norvegicus [10] = assay: Minimally effective dose for suppression of startle in rat fear-potentiated startle assay, p.o.; Range = 0.3-3.0 mg/kg; assay type: functional; settings: po, read-out: MED
Rattus norvegicus [11] = assay: Onset of suppression of startle of compound in rat fear-potentiated startle assay at an oral dose of 3.0 mg/kg; assay type: functional
Rattus norvegicus [12] = assay: Duration of suppression of compound in rat fear-potentiated startle assay at an oral dose of 0.01 mg/kg; Range = 4-8 h; assay type: functional
Method in brief: (§2)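 Fed rats dosed orally. Three-day protocol: day 1 baseline startle (30 × 120 dB), groups of n = 8. Day 2 conditioning: 10 light (5 s)–shock (0.5 mA, 500 ms) pairings. Day 3, 24 h later: 20 noise-alone and 20 light+noise trials. Compound given at set pretreatment times before testing. Diazepam 0.6 mg/kg ip, 30 min pre-test, as positive control. MED = lowest dose with p < 0.05 versus control.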

Rattus norvegicus [13] = assay: Duration of suppression of compound in rat fear-potentiated startle assay at an oral dose of 0.1 mg/kg; assay type: functional; method in brief: as §2
Rattus norvegicus [14] = assay: Minimally effective dose for suppression of startle in rat fear-potentiated startle assay, p.o.; assay type: functional; settings: po, read-out: MED; method in brief: as §2
[15] = biological target: Metabotropic glutamate receptor 2 (Rattus norvegicus, UniProt P31421); assay: Inhibition of [3H]LY-341,495 binding to mGlu2 receptors of rat brain
Metabotropic glutamate receptor 2 (Rattus norvegicus, UniProt P31421), sequence (P31421 whole entry): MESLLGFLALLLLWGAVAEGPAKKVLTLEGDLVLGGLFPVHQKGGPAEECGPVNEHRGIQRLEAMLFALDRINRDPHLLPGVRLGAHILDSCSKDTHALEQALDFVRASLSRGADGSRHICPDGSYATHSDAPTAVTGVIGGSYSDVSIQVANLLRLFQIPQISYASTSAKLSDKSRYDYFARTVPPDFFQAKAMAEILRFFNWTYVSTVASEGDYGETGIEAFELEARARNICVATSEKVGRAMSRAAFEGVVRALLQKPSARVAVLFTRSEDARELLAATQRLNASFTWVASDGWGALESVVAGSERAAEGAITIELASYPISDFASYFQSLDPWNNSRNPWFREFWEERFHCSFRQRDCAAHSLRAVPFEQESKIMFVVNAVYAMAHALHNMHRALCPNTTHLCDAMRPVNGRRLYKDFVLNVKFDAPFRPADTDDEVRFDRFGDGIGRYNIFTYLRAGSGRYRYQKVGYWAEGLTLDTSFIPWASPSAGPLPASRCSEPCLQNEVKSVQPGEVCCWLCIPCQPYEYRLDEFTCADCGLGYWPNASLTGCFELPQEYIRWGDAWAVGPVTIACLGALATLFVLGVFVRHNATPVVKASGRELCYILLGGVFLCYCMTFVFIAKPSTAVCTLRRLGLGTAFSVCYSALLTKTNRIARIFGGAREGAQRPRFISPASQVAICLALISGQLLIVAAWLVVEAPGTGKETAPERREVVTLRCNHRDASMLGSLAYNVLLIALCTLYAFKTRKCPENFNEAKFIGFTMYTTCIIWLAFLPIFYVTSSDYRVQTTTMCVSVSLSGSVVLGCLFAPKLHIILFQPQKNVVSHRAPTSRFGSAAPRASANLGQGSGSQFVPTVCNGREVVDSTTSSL

Rattus norvegicus [16] = assay: Onset of suppression of startle of compound in rat fear-potentiated startle assay at an oral dose of 0.01 and 0.1 mg/kg; assay type: functional; method in brief: as §2

SMILES	Plasma concentration [1]	Plasma concentration [2]	Plasma concentration [3]	IC50 (Caco-2)	IC50 [4]	further results
CC[C@H](C)[C@H](NC(=O)[C@]1(N)CC[C@H]2[C@H](C(=O)O)[C@H]21)C(=O)O	34 ng/mL	20 ng/mL	18 ng/mL	–	–	–
N[C@@]1(C(=O)N[C@@H](CO)C(=O)O)CC[C@H]2[C@H](C(=O)O)[C@H]21	–	53 ng/mL	36 ng/mL	–	–	–
CC(C)C[C@H](NC(=O)[C@]1(N)CC[C@H]2[C@H](C(=O)O)[C@H]21)C(=O)O	798 ng/mL	919 ng/mL	450 ng/mL	> 10000 µM	620 µM	AUC [5]: 21300 ng·h/mL
CSCC[C@H](NC(=O)[C@]1(N)CC[C@H]2[C@H](C(=O)O)[C@H]21)C(=O)O	808 ng/mL	889 ng/mL	602 ng/mL	–	–	AUC [5]: 16600 ng·h/mL
N[C@@]1(C(=O)NCC(=O)O)CC[C@H]2[C@H](C(=O)O)[C@H]21	–	–	19 ng/mL	–	–	–
C[C@H](N)C(=O)N[C@@H](C)C(=O)N[C@@]1(C(=O)O)CC[C@H]2[C@H](C(=O)O)[C@H]21.Cl	1554 ng/mL	734 ng/mL	3620 ng/mL	7290 µM	2880 µM	–
CC(C)C[C@H](N)C(=O)N[C@@]1(C(=O)O)CC[C@H]2[C@H](C(=O)O)[C@H]21.Cl	4323 ng/mL	1152 ng/mL	4488 ng/mL	5010 µM	1430 µM	AUC [5]: 0 ng·h/mL
CSCC[C@H](N)C(=O)N[C@@]1(C(=O)O)CC[C@H]2[C@H](C(=O)O)[C@H]21.Cl	2107 ng/mL	–	3720 ng/mL	–	–	–
Cl.N[C@@H](CO)C(=O)N[C@@]1(C(=O)O)CC[C@H]2[C@H](C(=O)O)[C@H]21	1365 ng/mL	–	1497 ng/mL	–	–	–
CC(C)[C@H](N)C(=O)N[C@@]1(C(=O)O)CC[C@H]2[C@H](C(=O)O)[C@H]21.Cl	2124 ng/mL	1136 ng/mL	2387 ng/mL	–	–	–
C[C@H](N)C(=O)N[C@@]1(C(=O)O)CC[C@H]2[C@H](C(=O)O)[C@H]21.Cl [TALAGLUMETAD HYDROCHLORIDE]	3381 ng/mL	1770 ng/mL	3732 ng/mL	300 µM	120 µM	Ki [7]: > 10 µM; Duration (Rattus norvegicus [12]): 8 h; Duration (Rattus norvegicus [13]): >=24 hr; Ki [8]: > 10 µM; minimal effective dose (Rattus norvegicus [14]): 0.01 mg/kg; Ki [15]: > 10 µM; AUC [5]: 0 ng·h/mL; Onset (Rattus norvegicus [16]): <=1 hr

Continued, in another order:

Plasma concentration [1]	Plasma concentration [2]	Plasma concentration [3]	IC50 (Caco-2)	IC50 [4]	SMILES	further results
44 ng/mL	124 ng/mL	30 ng/mL	–	–	N[C@@]1(C(=O)N[C@@H](Cc2ccc(O)cc2)C(=O)O)CC[C@H]2[C@H](C(=O)O)[C@H]21	–
45 ng/mL	10 ng/mL	20 ng/mL	2680 µM	1540 µM	N[C@@]1(C(=O)N[C@@H](Cc2ccccc2)C(=O)O)CC[C@H]2[C@H](C(=O)O)[C@H]21	AUC [5]: 11400 ng·h/mL
1457 ng/mL	2032 ng/mL	2009 ng/mL	–	–	CC[C@H](C)[C@H](N)C(=O)N[C@@]1(C(=O)O)CC[C@H]2[C@H](C(=O)O)[C@H]21.Cl	–
17 ng/mL	10 ng/mL	10 ng/mL	–	–	CC(C)[C@H](NC(=O)[C@]1(N)CC[C@H]2[C@H](C(=O)O)[C@H]21)C(=O)O	–
26 ng/mL	55 ng/mL	44 ng/mL	3050 µM	1340 µM	CC(C)C[C@H](NC(=O)[C@]1(NC(=O)[C@H](C)N)CCC2C1[C@H]2C(=O)O)C(=O)O (stereo not given in full)	–
2763 ng/mL	1274 ng/mL	1710 ng/mL	420 µM	520 µM	Cl.N[C@@H](Cc1ccccc1)C(=O)N[C@@]1(C(=O)O)CC[C@H]2[C@H](C(=O)O)[C@H]21	AUC [5]: 194 ng·h/mL
147 ng/mL	246 ng/mL	74 ng/mL	–	–	Cl.NCCCC[C@H](N)C(=O)N[C@@]1(C(=O)O)CC[C@H]2[C@H](C(=O)O)[C@H]21	–
2163 ng/mL	–	1915 ng/mL	–	–	Cl.N[C@@H](Cc1ccc(O)cc1)C(=O)N[C@@]1(C(=O)O)CC[C@H]2[C@H](C(=O)O)[C@H]21	–
191 ng/mL	525 ng/mL	81 ng/mL	> 10000 µM	6660 µM	C[C@@H](N)C(=O)N[C@@]1(C(=O)O)CC[C@H]2[C@H](C(=O)O)[C@H]21.Cl	–
1992 ng/mL	–	1707 ng/mL	–	–	Cl.NCC(=O)N[C@@]1(C(=O)O)CC[C@H]2[C@H](C(=O)O)[C@H]21	–
455 ng/mL	–	319 ng/mL	–	–	Cl.O=C(O)[C@H]1[C@@H]2CC[C@@](NC(=O)[C@@H]3CCCN3)(C(=O)O)[C@@H]21	Plasma concentration [6]: 670 ng/mL
894 ng/mL	877 ng/mL	1478 ng/mL	6310 µM	1700 µM	CC(C)C[C@@H](N)C(=O)N[C@@]1(C(=O)O)CC[C@H]2[C@H](C(=O)O)[C@H]21.Cl	–
–	–	–	> 10000 µM	> 19000 µM	N[C@@]1(C(=O)O)CC[C@H]2[C@H](C(=O)O)[C@H]21	Ki [7]: 0.0847 µM; Ki [8]: 0.126 µM; Duration (Rattus norvegicus [9]): 24 h; minimal effective dose (Rattus norvegicus [10]): 3 mg/kg; Onset (Rattus norvegicus [11]): <=1 hr
